{"data": "Experimental data pooled from the literature", "AMY2": "Pancreatic alpha-amylase (AMY2, Sus scrofa, UniProt P00690)", "D14": "D14 (Arabidopsis thaliana, UniProt Q9SQR3)", "note": "Compare with care: the assays were run in different laboratories."}
{"Compound": "O=c1cc(-c2ccccc2)oc2cc(O)cc(O)c12", "target": "AMY2", "assay": "enzyme activity, inhibitor", "setting": "50 µM, 30 min", "endpoint": "inhibition", "result": "22.3%"}
{"Compound": "CC1=CC(O/C=C2/C(=O)OC3c4ccccc4CC23)OC1=O (racemic)", "target": "D14", "assay": "thermal stability, DSF", "setting": "10 µM", "endpoint": "ΔTm", "result": "-7.04 °C"}
{"Compound": "O=c1c(O)c(-c2ccc(O)cc2O)oc2cc(O)cc(O)c12", "target": "AMY2", "assay": "enzyme activity, inhibitor", "setting": "50 µM, 30 min", "endpoint": "inhibition", "result": "55.1%"}
{"Compound": "COc1ccc2oc(-c3ccc4nc(N)oc4c3)c/c(=N\\c3ccccc3NC(=O)CCN)c2c1", "target": "Receptor-interacting serine/threonine-protein kinase 1 (RIPK1, Homo sapiens, UniProt Q13546)", "assay": "binding", "setting": "1 µM", "endpoint": "remaining binding", "result": "110%"}
{"Compound": "COc1cc(O)c2c(c1)O[C@H](c1ccccc1)CC2=O", "target": "AMY2", "assay": "enzyme activity, inhibitor", "setting": "50 µM", "endpoint": "inhibition", "result": "12.8%"}
{"Compound": "CC1=C(/C=C/C(C)=C/C=O)C(C)(C)CCC1", "target": "D14", "assay": "thermal stability, DSF", "setting": "50 µM", "endpoint": "ΔTm", "result": "-3.82 °C"}
{"Compound": "C#Cc1cc(-c2cc(Nc3nc(N[C@@H](C)c4ccc(F)cn4)ncc3Cl)n[nH]2)ccc1C=O", "target": "Eukaryotic translation initiation factor 2-alpha kinase 3 (EIF2AK3, Homo sapiens, UniProt Q9NZJ5)", "assay": "enzyme activity, inhibitor", "setting": "0.2 µM", "endpoint": "inhibition", "result": "16.5%"}
{"Compound": "CC1=C(/C=C/C(C)=C/C=O)C(C)(C)C[C@H](O)C1", "target": "D14", "assay": "thermal stability, DSF", "setting": "1 µM", "endpoint": "ΔTm", "result": "0.28 °C"}
{"Compound": "Cc1cc(O)c(-c2ccc([C@@H](C)CN(C)C)cc2)c2c1[nH]c(=O)c1sccc12", "target": "Ribosomal protein S6 kinase alpha-1, C-terminal kinase domain (RPS6KA1, Homo sapiens, UniProt Q15418)", "assay": "enzyme activity, inhibitor", "setting": "0.1 µM", "endpoint": "inhibition", "result": "-4.95%"}
{"Compound": "C1=C/COCc2cc(ccc2OCCN2CCCC2)Nc2nccc(n2)-c2cccc(c2)COC/1", "target": "Serine/threonine-protein kinase Nek7 (NEK7, Homo sapiens, UniProt Q8TDX7)", "assay": "binding", "setting": "0.1 µM", "endpoint": "remaining binding", "result": "40%"}
{"Compound": "CC(=O)/C=C/C=C(C)/C=C/C1=C(C)CC(O)CC1(C)C (stereo in doubt)", "target": "D14", "assay": "thermal stability, DSF", "setting": "1 µM", "endpoint": "ΔTm", "result": "0.09 °C"}
{"Compound": "O=c1cc(-c2ccc(O)c(O)c2)oc2c(Br)c(O)c(Br)c(O)c12", "target": "AMY2", "assay": "enzyme activity, inhibitor", "setting": "50 µM, 30 min", "endpoint": "inhibition", "result": "99.8%"}
{"Compound": "Cc1cc(S(=O)(=O)N[C@H]2CC[C@H](CN3CCN(c4ccc(C5CCC(=O)NC5=O)cc4F)CC3)CC2)ccc1Nc1ncc(C(F)(F)F)c(N2CCC[C@](C)(O)C2)n1 (stereo partly drawn)", "target": "Cyclin-dependent kinase 4 (CDK4, Homo sapiens, UniProt P11802)", "assay": "binding, competition with immobilised ligand", "setting": "1 µM", "endpoint": "remaining binding", "result": "100%"}
{"Compound": "O=c1c(O)c(-c2ccc(O)cc2)oc2c(Br)c(O)c(Br)c(O)c12", "target": "AMY2", "assay": "enzyme activity, inhibitor", "setting": "50 µM, 30 min", "endpoint": "inhibition", "result": "100%"}
{"Compound": "CCCCC(=O)Nc1ccc(-c2ccc3ncn(CCC)c(=O)c3c2)cn1", "target": "Serine/threonine-protein kinase 24 (STK24, Homo sapiens, UniProt Q9Y6E0)", "assay": "binding, competition with immobilised ligand", "setting": "0.5 µM", "endpoint": "remaining binding", "result": "97%"}
